Reference: ChEMBL document CHEMBL3616402, “A novel series of indazole-/indole-based glucagon receptor antagonists” (Bioorg Med Chem Lett, 2015)

Assays:
Glucagon receptor [1] = biological target: T1, Glucagon receptor (Homo sapiens, UniProt P47871); assay: Displacement of [125I]glucagon from human glucagon receptor expressed in CHO cell membranes
How it was run: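 Binding: displacement of [125I]glucagon from human GCGR in membranes prepared from a CHO cell line stably expressing hGCGR; IC50 reported in nM.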

Glucagon receptor [2] = biological target: T1, Glucagon receptor; assay: Antagonist activity against human glucagon receptor expressed in CHO cells assessed as reduction in glucagon-induced cAMP production; assay type: functional, cell-based

T1 sequence (P47871 whole entry): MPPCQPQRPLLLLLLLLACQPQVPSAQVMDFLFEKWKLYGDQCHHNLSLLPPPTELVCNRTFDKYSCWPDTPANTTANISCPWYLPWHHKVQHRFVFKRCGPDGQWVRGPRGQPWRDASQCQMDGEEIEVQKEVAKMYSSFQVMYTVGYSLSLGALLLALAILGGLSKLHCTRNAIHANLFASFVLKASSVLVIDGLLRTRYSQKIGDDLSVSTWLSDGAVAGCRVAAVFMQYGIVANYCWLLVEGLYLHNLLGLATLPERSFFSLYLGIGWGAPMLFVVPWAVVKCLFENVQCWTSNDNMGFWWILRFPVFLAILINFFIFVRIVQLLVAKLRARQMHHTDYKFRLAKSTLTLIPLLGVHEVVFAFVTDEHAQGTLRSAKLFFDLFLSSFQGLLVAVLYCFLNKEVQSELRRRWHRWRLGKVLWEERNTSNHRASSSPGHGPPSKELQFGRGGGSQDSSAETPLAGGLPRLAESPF

Structure (SMILES)	IC50 (Glucagon receptor [1]) [nM]	IC50 (Glucagon receptor [2]) [nM]
CC(c1ccc(C(=O)NCCC(=O)O)cc1)n1nc(-c2ccc(C(=O)N(C)C)cc2)c2ccc(-c3ccc(OC(F)(F)F)cc3)cc21 (stereo not drawn)	40	210
CC(c1ccc(C(=O)NCCC(=O)O)cc1)n1nc(-c2ccc(C#N)cc2)c2ccc(-c3ccc(OC(F)(F)F)cc3)cc21 (stereo not drawn)	15	43
CC(c1ccc(C(=O)NCCC(=O)O)cc1)n1nc(-c2ccc(Cl)c(F)c2)c2ccc(-c3ccc(OC(F)(F)F)cc3)cc21 (stereo not drawn)	4	44
COc1ncccc1-c1nn(C(C)c2ccc(C(=O)NCCC(=O)O)cc2)c2cc(-c3ccc(OC(F)(F)F)cc3)ccc12 (stereo not drawn)	72	77
CCCCC(c1ccc(C(=O)NCCC(=O)O)cc1)n1nc(-c2cc(C(F)(F)F)ccc2OC)c2ccc(-c3ccc(OC)nc3)cc21 (stereo not drawn)	3.4	24
CCCC(c1ccc(C(=O)NCCC(=O)O)cc1)n1nc(-c2cc(C(F)(F)F)ccc2OC)c2cccc(-c3ccc(OC)cc3)c21 (stereo not drawn)	1700	2700
COc1nccc(-c2nn(C(C)c3ccc(C(=O)NCCC(=O)O)cc3)c3cc(-c4ccc(OC(F)(F)F)cc4)ccc23)n1 (stereo not drawn)	35	84
CCCCC(c1ccc(C(=O)NCCC(=O)O)cc1)n1nc(-c2cc(C(F)(F)F)ccc2OC)c2ccc(-c3ccc(SC)cc3)cc21 (stereo not drawn)	1.5	9
CC(c1ccc(C(=O)NCCC(=O)O)cc1)n1nc(-c2cc(F)c(F)c(F)c2)c2ccc(-c3ccc(OC(F)(F)F)cc3)cc21 (stereo not drawn)	6	20
CCCCC(c1ccc(C(=O)NCCC(=O)O)cc1)n1nc(-c2cc(C(F)(F)F)ccc2OC)c2ccc(-c3ccccc3)cc21 (stereo not drawn)	3	18
CCCCC(c1ccc(C(=O)NCCC(=O)O)cc1)n1nc(-c2cc(C(F)(F)F)ccc2OC)c2ccc(-c3ccc(OC)c(F)c3)cc21 (stereo not drawn)	1.5	18
CCCC(c1ccc(C(=O)NCCC(=O)O)cc1)n1nc(-c2cc(C(F)(F)F)ccc2OC)c2ccc(-c3ccc(OC)cc3)cc21 (stereo not drawn)	4	11
CC(c1ccc(C(=O)NCCC(=O)O)cc1)n1nc(-c2ccc(Cl)cc2Cl)c2ccc(-c3ccc(OC(F)(F)F)cc3)cc21 (stereo not drawn)	8	41
COc1cncc(-c2nn(C(C)c3ccc(C(=O)NCCC(=O)O)cc3)c3cc(-c4ccc(OC(F)(F)F)cc4)ccc23)c1 (stereo not drawn)	50	100
CCCC(c1ccc(C(=O)NCCC(=O)O)cc1)n1nc(-c2cc(C(F)(F)F)ccc2OC)c2ccc(-c3ccc(C)cc3)cc21 (stereo not drawn)	2	5
CCCCC(c1ccc(C(=O)NCCC(=O)O)cc1)n1nc(-c2cc(C(F)(F)F)ccc2OC)c2ccc(-c3ccc(C)s3)cc21 (stereo not drawn)	4	18
COc1ccc(C(F)(F)F)cc1-c1nn(Cc2ccc(C(=O)NCCC(=O)O)cc2)c2cc(-c3ccc(C)cc3)ccc12	39	140
CC(c1ccc(C(=O)NCCC(=O)O)cc1)n1nc(-c2cc(Cl)ccc2C(N)=O)c2ccc(-c3ccc(OC(F)(F)F)cc3)cc21 (stereo not drawn)	2	220
CCCCC(c1ccc(C(=O)NCCC(=O)O)cc1)n1nc(-c2cc(C(F)(F)F)ccc2OC)c2ccc(-c3ccc(C(F)(F)F)cc3)cc21 (stereo not drawn)	1.6	14
COc1cc(F)c(F)cc1-c1nn(C(C)c2ccc(C(=O)NCCC(=O)O)cc2)c2cc(-c3ccc(OC(F)(F)F)cc3)ccc12 (stereo not drawn)	4	37

Structure (SMILES)	IC50 (Glucagon receptor [1]) [nM]	IC50 (Glucagon receptor [2]) [nM]
CC(c1ccc(C(=O)NCCC(=O)O)cc1)n1nc(-c2cc(Cl)cc(C(F)(F)F)c2)c2ccc(-c3ccc(OC(F)(F)F)cc3)cc21 (stereo not drawn)	3	56
COc1ccc(OC(F)(F)F)cc1-c1nn(C(C)c2ccc(C(=O)NCCC(=O)O)cc2)c2cc(-c3ccc(OC(F)(F)F)cc3)ccc12 (stereo not drawn)	7	11
CCCC(c1ccc(C(=O)NCCC(=O)O)cc1)n1cc(-c2cc(C(F)(F)F)ccc2OC)c2ccc(-c3ccc(C)cc3)cc21 (racemic)	4	48
COc1ccc(C(F)(F)F)cc1-c1nn(C(c2ccc(C(=O)NCCC(=O)O)cc2)C(C)C)c2cc(-c3ccc(C)cc3)ccc12 (stereo not drawn)	4	69
CCCC(c1ccc(C(=O)NCCC(=O)O)cc1)n1nc(-c2cc(C(F)(F)F)ccc2OC)c2cc(-c3ccc(C)cc3)ccc21 (stereo not drawn)	7	17
CC(c1ccc(C(=O)NCCC(=O)O)cc1)n1nc(-c2cc(F)cc(F)c2F)c2ccc(-c3ccc(OC(F)(F)F)cc3)cc21 (stereo not drawn)	7	52
CCCC(c1ccc(C(=O)NCCC(=O)O)cc1)n1nc(-c2cc(C(F)(F)F)ccc2OC)c2cccc(-c3ccc(C)cc3)c21 (stereo not drawn)	780	3800
COc1ccc(-c2nn(C(C)c3ccc(C(=O)NCCC(=O)O)cc3)c3cc(-c4ccc(OC(F)(F)F)cc4)ccc23)cn1 (stereo not drawn)	26	65
CCCC(c1ccc(C(=O)NCCC(=O)O)cc1)n1cc(-c2cc(C(F)(F)F)ccc2OC)c2ccc(-c3ccc(OC)cc3)cc21 (racemic)	8	130
CCCCC(c1ccc(C(=O)NCCC(=O)O)cc1)n1nc(-c2cc(C(F)(F)F)ccc2OC)c2ccc(-c3cc(F)cc(Cl)c3)cc21 (stereo not drawn)	7	46
CCCCC(c1ccc(C(=O)NCCC(=O)O)cc1)n1nc(-c2cc(C(F)(F)F)ccc2OC)c2ccc(-c3ccc(OC)cc3Cl)cc21 (stereo not drawn)	4	18
CC(c1ccc(C(=O)NCCC(=O)O)cc1)n1nc(-c2cc(C(F)(F)F)ccc2F)c2ccc(-c3ccc(OC(F)(F)F)cc3)cc21 (stereo not drawn)	5	120
CC(c1ccc(C(=O)NCCC(=O)O)cc1)n1nc(-c2cc(F)ccc2Cl)c2ccc(-c3ccc(OC(F)(F)F)cc3)cc21 (stereo not drawn)	10	140
CCC(c1ccc(C(=O)NCCC(=O)O)cc1)n1nc(-c2cc(C(F)(F)F)ccc2OC)c2ccc(-c3ccc(C)cc3)cc21 (stereo not drawn)	4	21
CCCC(c1ccc(C(=O)NCCC(=O)O)cc1)n1cc(-c2cc(C(F)(F)F)ccc2OC)c2ccc(-c3ccc(OC(F)(F)F)cc3)nc21 (stereo not drawn)	12	360
CCCCC(c1ccc(C(=O)NCCC(=O)O)cc1)n1nc(-c2cc(C(F)(F)F)ccc2OC)c2ccc(-c3cc(F)c(F)c(F)c3)cc21 (stereo not drawn)	3.5	26
COc1ccncc1-c1nn(C(C)c2ccc(C(=O)NCCC(=O)O)cc2)c2cc(-c3ccc(OC(F)(F)F)cc3)ccc12 (stereo not drawn)	110	760
COc1ccc(Cl)cc1-c1nn(C(C)c2ccc(C(=O)NCCC(=O)O)cc2)c2cc(-c3ccc(OC(F)(F)F)cc3)ccc12 (stereo not drawn)	3	36
CCCC(c1ccc(C(=O)NCCC(=O)O)cc1)n1nc(-c2cc(C(F)(F)F)ccc2OC)c2cc(-c3ccc(OC)cc3)ccc21 (stereo not drawn)	10	26
